# Assay results: article PMC6893910 (ACS chemical biology, 2019)
# Entries after “also recorded” stand apart in the source; their conditions may differ.
# Legend:
# HDAC11 [1] = target: T1, HDAC11 (Homo sapiens, UniProt Q96DB2); assay: HDAC11 demyristoylation of myristoyl-SHMT2 peptide in vitro; assay type: biochemical; details: read-out: IC50 against HDAC11; myristoyl-SHMT2 peptide substrate
# T1 sequence (Q96DB2 1-347): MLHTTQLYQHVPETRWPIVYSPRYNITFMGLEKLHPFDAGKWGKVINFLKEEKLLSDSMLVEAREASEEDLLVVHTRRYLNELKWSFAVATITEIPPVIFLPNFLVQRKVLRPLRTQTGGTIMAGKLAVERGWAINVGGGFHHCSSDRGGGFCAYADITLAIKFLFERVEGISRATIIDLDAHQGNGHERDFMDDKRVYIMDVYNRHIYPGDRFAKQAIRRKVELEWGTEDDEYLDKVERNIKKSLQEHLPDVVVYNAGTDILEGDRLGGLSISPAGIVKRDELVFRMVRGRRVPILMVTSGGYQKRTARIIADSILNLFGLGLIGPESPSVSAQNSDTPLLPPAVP
# HDAC4 = HDAC4 (Homo sapiens, UniProt P56524); assay: In vitro selectivity assay with acyl-H3K9 peptide, HDAC4; assay type: biochemical; details: at 100 μM
# HDAC4, sequence (P56524 whole entry, species assumed): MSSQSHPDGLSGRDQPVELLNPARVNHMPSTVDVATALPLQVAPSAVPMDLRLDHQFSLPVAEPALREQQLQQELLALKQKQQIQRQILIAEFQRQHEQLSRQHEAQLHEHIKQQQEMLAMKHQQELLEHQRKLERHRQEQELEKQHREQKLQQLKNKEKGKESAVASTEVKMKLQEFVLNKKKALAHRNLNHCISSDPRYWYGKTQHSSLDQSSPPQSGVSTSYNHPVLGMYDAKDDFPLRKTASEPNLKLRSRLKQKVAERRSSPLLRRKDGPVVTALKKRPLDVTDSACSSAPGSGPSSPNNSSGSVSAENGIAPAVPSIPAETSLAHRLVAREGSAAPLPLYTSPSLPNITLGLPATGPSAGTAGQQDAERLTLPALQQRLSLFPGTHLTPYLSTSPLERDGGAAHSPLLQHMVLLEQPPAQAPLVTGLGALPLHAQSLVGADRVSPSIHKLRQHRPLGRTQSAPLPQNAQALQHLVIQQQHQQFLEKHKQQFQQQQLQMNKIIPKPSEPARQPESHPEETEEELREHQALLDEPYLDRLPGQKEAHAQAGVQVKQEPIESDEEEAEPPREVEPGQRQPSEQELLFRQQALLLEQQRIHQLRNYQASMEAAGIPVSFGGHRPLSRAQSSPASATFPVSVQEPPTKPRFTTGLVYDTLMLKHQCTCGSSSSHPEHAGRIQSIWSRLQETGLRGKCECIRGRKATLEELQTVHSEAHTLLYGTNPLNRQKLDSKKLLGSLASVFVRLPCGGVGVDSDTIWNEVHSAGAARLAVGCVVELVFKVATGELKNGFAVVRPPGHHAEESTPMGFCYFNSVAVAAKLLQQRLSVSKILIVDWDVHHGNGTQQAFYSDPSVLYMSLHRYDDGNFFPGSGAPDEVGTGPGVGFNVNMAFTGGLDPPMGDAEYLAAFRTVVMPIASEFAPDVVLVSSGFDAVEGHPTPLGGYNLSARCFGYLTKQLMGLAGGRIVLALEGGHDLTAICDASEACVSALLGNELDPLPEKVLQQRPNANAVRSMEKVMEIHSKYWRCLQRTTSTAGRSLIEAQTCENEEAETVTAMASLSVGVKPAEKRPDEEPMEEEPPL
# [2] = system: acetylation level of histone H3; assay: Acetyl-histone H3 immunoblot in HEK 293T cells; assay type: cell-based; details: 6 hrs
# Method in brief: (§1)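 HEK 293T cells were treated with test compound for 6 hrs. Acetyl-α-tubulin (K40) and acetyl-histone H3 were both detected by immunoblot of the treated cells.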
# HDAC8 = target: T2, HDAC8 (Homo sapiens, UniProt Q9BY41); assay: In vitro selectivity assay with acyl-H3K9 peptide, HDAC8; assay type: biochemical; details: at 100 μM
# T2 sequence (Q9BY41 1-377): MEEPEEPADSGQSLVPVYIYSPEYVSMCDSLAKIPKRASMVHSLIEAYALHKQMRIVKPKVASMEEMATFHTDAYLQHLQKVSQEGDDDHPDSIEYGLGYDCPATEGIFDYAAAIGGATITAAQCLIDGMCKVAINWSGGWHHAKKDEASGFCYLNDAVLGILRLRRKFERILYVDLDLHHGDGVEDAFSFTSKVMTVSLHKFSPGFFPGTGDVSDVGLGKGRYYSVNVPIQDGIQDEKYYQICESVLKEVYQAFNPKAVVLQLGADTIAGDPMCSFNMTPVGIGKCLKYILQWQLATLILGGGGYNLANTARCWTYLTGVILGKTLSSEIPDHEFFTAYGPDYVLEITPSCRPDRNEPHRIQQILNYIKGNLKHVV
# SIRT3 = target: T3, SIRT3 (Homo sapiens, UniProt Q9NTG7); assay: In vitro selectivity assay with acyl-H3K9 peptide, SIRT3; assay type: biochemical; details: at 100 μM
# T3 sequence (Q9NTG7 1-399): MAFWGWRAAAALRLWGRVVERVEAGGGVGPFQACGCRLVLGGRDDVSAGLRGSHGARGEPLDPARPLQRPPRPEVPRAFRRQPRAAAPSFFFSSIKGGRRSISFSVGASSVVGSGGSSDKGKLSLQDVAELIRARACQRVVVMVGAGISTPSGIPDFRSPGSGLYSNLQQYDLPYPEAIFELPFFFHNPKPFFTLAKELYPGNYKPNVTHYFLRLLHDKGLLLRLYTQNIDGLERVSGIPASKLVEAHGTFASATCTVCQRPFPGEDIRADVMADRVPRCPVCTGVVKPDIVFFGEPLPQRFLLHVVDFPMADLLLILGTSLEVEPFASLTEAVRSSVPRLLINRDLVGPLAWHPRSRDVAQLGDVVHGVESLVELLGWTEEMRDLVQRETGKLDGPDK
# SIRT2 = target: T4, SIRT2 (Homo sapiens, UniProt Q8IXJ6); assay: In vitro selectivity assay with acyl-H3K9 peptide, SIRT2; assay type: biochemical; details: at 100 μM
# T4 sequence (Q8IXJ6 1-389): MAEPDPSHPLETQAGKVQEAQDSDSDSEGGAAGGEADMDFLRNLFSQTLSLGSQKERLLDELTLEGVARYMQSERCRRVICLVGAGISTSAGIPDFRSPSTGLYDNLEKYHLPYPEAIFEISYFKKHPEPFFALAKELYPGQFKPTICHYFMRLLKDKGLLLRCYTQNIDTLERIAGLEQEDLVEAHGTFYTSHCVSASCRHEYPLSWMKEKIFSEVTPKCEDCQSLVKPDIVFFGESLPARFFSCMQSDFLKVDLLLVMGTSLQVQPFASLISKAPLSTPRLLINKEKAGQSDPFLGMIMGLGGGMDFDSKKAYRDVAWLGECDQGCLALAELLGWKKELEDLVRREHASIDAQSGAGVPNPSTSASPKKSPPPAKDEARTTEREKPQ
# [3] = system: acetylation level of α-tubulin; assay: Acetyl-α-tubulin; assay type: cell-based; details: HEK 293T cells, 6 hrs
# Method in brief: as §1
# HDAC1 = HDAC1 (Homo sapiens, UniProt Q13547); assay: In vitro selectivity assay with acyl-H3K9 peptide, HDAC1; assay type: biochemical; details: at 100 μM
# HDAC1, sequence (Q13547 whole entry, species assumed): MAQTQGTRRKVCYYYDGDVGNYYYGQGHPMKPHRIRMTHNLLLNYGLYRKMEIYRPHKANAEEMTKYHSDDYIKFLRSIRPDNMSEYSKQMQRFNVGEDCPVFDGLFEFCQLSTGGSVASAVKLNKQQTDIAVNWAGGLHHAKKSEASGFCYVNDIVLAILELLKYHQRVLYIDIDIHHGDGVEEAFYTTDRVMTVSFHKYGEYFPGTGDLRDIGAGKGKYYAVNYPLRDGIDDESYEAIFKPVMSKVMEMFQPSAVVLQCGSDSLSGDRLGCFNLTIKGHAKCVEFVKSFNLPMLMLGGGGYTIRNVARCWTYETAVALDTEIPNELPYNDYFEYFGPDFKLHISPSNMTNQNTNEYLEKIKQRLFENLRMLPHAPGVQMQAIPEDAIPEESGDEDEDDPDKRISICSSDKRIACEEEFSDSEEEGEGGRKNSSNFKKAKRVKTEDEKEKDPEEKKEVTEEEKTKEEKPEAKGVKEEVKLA
# [4] = LC-MS based detection of compound in cell lysate; assay type: in vitro ADME; details: LC-MS based assay
# SIRT6 = SIRT6 (Homo sapiens, UniProt Q8N6T7); assay: In vitro selectivity assay with acyl-H3K9 peptide, SIRT6; assay type: biochemical; details: at 100 μM
# SIRT6, sequence (Q8N6T7 whole entry, species assumed): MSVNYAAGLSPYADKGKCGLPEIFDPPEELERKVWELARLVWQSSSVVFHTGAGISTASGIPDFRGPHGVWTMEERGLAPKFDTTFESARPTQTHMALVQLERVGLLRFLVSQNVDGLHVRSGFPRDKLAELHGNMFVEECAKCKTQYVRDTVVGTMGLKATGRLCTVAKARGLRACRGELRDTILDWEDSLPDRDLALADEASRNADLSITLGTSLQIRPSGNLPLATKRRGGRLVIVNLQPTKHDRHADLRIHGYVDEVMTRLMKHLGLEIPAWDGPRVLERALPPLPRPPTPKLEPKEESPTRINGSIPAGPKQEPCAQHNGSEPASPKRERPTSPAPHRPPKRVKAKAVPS
# SIRT1 = target: T5, SIRT1 (Homo sapiens, UniProt Q96EB6); assay: In vitro selectivity assay with acyl-H3K9 peptide, SIRT1; assay type: biochemical; details: at 100 μM
# T5 sequence (Q96EB6 1-747): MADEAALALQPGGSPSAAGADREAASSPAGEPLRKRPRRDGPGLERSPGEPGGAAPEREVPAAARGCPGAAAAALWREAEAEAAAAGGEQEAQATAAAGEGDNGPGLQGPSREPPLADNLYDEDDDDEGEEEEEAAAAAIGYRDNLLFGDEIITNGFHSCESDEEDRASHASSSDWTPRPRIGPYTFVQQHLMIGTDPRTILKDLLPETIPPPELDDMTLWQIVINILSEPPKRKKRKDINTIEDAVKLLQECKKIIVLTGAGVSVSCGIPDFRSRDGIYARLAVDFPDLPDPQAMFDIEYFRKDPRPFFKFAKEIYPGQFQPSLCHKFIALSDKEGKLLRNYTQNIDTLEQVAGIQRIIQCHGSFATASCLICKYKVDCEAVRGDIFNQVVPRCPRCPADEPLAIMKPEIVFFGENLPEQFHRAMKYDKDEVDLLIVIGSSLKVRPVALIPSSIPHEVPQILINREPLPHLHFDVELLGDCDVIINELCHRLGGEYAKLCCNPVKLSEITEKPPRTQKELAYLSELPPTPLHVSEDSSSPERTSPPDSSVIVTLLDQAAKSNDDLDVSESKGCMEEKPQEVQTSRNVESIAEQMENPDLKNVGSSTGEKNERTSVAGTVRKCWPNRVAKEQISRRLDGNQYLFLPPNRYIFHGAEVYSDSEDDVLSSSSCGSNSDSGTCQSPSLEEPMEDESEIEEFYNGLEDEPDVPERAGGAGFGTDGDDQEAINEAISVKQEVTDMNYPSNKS
# HDAC11 [5] = target: T1, HDAC11; assay: HPLC-based HDAC11 assay with myristoyl-H3K9 peptide; assay type: biochemical
# [6] = myristoyl-H3K9 peptide substrate, HPLC assay
smiles,measurement,setting,value
CCCCCCCCCCCCCCCCNNC(=O)c1cccs1 [SIS17],IC50,HDAC11 [1],270 nM
same,HDAC4 inhibition,HDAC4,did not show significant inhibition
same,acetylation level of histone H3,[2]; up to 50 μM,did not affect
same,HDAC8 inhibition,HDAC8,did not show significant inhibition
same,SIRT3 inhibition,SIRT3,did not show significant inhibition
same,SIRT2 inhibition,SIRT2,did not show significant inhibition
same,acetylation level of α-tubulin,[3]; up to 50 μM,did not affect
same,HDAC1 inhibition,HDAC1,did not show significant inhibition
same,detection of compound in cell lysate,[4],could readily detect
same,SIRT6 inhibition,SIRT6,did not show significant inhibition
same,SIRT1 inhibition,SIRT1,did not show significant inhibition
same,IC50,"HDAC11 [5]; read-out: IC50 against HDAC11, myristoyl-H3K9 peptide substrate, HPLC assay",830 nM
CCCCNNC(=O)c1ccc(Br)cc1 [UF010],HDAC11 inhibition (in words),HDAC11 [5]; [6],Neither SAHA or UF010 could inhibit HDAC11; also recorded: did not inhibit HDAC11
CC1(C)c2cccc(C(=O)NO)c2CN1c1cnc(C(F)(F)F)cn1 [FT895],acetylation level of histone H3,[2]; up to 50 μM,did not affect
same,acetylation level of α-tubulin,[3]; up to 50 μM,did not affect
CCCCCCCCCCCCCCCC(=O)O [palmitic acid],HDAC11 inhibition,HDAC11 [5]; at 10 μM,no inhibition
"O=C(CCCCCCC(=O)Nc1ccccc1)NO [SAHA, Vorinostat]",acetylation level of histone H3,[2]; at 1 μM,significantly increased
same,acetylation level of α-tubulin,[3]; at 1 μM,significantly increased
same,HDAC11 inhibition (in words),HDAC11 [5]; [6],Neither SAHA or UF010 could inhibit HDAC11
